Measured values published in ChEMBL document CHEMBL1828613, “Optimization of cellular activity of G9a inhibitors 7-aminoalkoxy-quinazolines” (J Med Chem, 2011).

What was measured:
[1] = molecular target: Histone-lysine N-methyltransferase SUV39H2 (Homo sapiens, UniProt Q9H5I1); test: Inhibition of SUV39H2 assessed as hydrolysis of S-adenosyl-L-homocysteine after 2 mins by SAHH-coupled fluorescence assay
Outline: (§1)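 Same coupled ThioGlo readout (25 mM potassium phosphate pH 7.5, 25 μM SAM, 5 μM SAHH, adenosine deaminase), 4 nM–16 μM inhibitor with 2 min preincubation, 20 min fluorescence at 360/528 nm. Enzyme and substrate by target: SETD7 200 nM with 100 μM H3(1–25); SETD8 250 nM with 500 μM H4(1–24); SUV39H2 100 nM with 200 μM H3K9Me1(1–15).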

[2] = molecular target: Protein arginine N-methyltransferase 3 (Homo sapiens, UniProt O60678); test: Inhibition of PRMT3 assessed as hydrolysis of S-adenosyl-L-homocysteine after 2 mins by SAHH-coupled fluorescence assay
Outline: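 Enzyme-coupled fluorescence readout. Methyltransfer product SAH is converted to homocysteine by SAHH in the presence of adenosine deaminase, and homocysteine is detected with the thiol-sensitive dye ThioGlo. Buffer is 25 mM potassium phosphate pH 7.5 with 1 mM EDTA, 2 mM MgCl2 and 0.01% Triton X-100, plus 5 μM SAHH, 0.3 U/mL deaminase, 25 μM SAM and 15 μM ThioGlo. PRMT3 is at 500 nM. Inhibitor (4 nM–16 μM) is preincubated 2 min, then 10 μM H4(1–24) peptide starts the reaction. Fluorescence is followed for 20 min at ex 360/em 528 nm and background-corrected. IC50 is fitted from two independent experiments.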

[3] = molecular target: T1, Histone-lysine N-methyltransferase EHMT1 (Homo sapiens, UniProt Q9H9B1); test: Inhibition of GLP assessed as hydrolysis of S-adenosyl-L-homocysteine after 2 mins by SAHH-coupled fluorescence assay
T1 sequence (Q9H9B1 whole entry): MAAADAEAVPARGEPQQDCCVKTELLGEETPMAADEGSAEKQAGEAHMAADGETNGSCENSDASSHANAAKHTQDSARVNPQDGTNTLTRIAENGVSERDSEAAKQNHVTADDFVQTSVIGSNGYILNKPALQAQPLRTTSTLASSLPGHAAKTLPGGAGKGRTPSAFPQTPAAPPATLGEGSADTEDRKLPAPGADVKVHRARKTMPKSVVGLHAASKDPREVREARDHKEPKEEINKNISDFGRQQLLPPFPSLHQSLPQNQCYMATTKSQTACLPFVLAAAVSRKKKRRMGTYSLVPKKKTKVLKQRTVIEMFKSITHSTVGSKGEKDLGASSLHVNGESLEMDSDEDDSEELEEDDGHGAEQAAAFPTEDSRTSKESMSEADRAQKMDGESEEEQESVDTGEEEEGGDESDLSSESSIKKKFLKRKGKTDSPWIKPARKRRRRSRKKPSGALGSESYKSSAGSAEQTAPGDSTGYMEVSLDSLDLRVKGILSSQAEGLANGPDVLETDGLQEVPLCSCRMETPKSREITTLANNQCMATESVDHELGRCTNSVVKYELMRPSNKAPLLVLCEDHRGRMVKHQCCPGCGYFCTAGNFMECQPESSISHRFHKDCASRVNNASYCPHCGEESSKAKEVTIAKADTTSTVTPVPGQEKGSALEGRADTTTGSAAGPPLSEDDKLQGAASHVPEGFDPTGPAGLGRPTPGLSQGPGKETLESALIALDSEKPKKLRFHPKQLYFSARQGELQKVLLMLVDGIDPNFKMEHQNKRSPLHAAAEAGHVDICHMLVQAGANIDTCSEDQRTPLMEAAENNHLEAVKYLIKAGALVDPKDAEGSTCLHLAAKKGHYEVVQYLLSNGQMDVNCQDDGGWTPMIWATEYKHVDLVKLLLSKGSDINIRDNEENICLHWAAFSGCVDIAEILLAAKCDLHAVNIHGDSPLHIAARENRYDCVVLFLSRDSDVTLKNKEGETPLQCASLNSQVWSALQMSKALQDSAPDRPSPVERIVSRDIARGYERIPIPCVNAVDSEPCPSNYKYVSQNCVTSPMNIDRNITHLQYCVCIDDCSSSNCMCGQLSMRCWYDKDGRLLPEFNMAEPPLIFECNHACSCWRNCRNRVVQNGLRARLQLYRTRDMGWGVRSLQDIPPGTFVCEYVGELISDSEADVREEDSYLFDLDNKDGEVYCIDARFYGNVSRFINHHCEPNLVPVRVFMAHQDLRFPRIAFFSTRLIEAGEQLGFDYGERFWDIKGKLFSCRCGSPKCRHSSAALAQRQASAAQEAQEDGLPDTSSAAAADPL
Outline: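 GLP at 100 nM was tested by SAHH/adenosine deaminase/ThioGlo coupling in pH 7.5 potassium phosphate buffer with EDTA, MgCl2, Triton X-100 and 25 μM SAM. Inhibitor (4 nM–16 μM) was preincubated 2 min before adding 20 μM H3(1–25). Fluorescence rise (360/528 nm) was tracked 20 min and background-subtracted. IC50 from two independent experiments.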

[4] = molecular target: T2, N-lysine methyltransferase KMT5A (Homo sapiens, UniProt Q9NQR1); test: Inhibition of SETD8 assessed as hydrolysis of S-adenosyl-L-homocysteine after 2 mins by SAHH-coupled fluorescence assay; outline: as §1
T2 sequence (Q9NQR1 whole entry): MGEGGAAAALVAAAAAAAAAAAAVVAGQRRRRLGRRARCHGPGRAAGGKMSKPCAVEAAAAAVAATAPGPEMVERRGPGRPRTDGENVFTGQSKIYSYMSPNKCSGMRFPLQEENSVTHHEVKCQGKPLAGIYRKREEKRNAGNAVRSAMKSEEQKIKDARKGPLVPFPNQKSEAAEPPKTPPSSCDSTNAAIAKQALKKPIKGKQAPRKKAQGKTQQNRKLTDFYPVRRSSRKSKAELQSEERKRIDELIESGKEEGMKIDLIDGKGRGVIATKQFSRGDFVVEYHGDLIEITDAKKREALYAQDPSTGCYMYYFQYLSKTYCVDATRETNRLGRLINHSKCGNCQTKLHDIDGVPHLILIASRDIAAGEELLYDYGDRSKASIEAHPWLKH

MDA-MB-231 = test: Cytotoxicity against human MDA-MB-231 cells assessed as cell viability after 48 hrs by MTT assay; type: functional, cell-based; settings: MDA-MB-231, 48 h
[5] = molecular target: T3, Histone-lysine N-methyltransferase SETD7 (Homo sapiens, UniProt Q8WTS6); test: Inhibition of SETD7 assessed as hydrolysis of S-adenosyl-L-homocysteine after 2 mins by SAHH-coupled fluorescence assay; outline: as §1
T3 sequence (Q8WTS6 whole entry): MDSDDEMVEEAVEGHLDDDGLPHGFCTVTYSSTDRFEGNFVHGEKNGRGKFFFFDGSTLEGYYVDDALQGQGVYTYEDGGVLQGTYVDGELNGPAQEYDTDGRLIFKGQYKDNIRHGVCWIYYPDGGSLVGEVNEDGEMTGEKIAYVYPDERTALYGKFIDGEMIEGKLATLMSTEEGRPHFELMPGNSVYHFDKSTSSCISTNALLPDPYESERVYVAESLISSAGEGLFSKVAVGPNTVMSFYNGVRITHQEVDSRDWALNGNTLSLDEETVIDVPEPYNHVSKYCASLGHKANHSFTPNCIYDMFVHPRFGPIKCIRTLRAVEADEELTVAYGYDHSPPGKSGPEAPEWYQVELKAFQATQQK

Protein arginine N-methyltransferase 3, sequence (O60678 whole entry): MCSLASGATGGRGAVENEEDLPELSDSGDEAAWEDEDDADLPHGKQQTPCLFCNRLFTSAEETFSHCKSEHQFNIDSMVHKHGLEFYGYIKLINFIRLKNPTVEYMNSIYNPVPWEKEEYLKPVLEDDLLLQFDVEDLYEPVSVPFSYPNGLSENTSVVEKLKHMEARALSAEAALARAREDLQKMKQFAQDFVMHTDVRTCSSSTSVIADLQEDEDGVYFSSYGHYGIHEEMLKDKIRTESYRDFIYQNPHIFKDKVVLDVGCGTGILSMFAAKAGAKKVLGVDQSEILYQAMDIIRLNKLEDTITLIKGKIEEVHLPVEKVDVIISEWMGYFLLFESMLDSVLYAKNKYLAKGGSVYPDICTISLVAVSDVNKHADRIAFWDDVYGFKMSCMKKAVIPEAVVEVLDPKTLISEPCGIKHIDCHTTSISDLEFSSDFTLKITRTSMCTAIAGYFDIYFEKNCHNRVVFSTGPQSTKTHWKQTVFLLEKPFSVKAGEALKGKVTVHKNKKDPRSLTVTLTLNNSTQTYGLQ
Histone-lysine N-methyltransferase SUV39H2, sequence (Q9H5I1 whole entry): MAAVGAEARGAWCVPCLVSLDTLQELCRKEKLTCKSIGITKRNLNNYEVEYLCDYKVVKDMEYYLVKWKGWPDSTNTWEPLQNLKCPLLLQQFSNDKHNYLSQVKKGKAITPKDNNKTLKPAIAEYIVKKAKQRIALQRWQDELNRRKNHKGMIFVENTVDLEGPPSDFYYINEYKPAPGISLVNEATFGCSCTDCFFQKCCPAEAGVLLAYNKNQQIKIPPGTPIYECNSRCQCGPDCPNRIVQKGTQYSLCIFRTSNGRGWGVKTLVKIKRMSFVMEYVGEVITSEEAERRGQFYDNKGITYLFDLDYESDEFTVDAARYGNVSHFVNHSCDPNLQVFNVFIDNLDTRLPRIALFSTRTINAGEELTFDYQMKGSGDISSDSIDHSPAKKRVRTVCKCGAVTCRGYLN

IC50 [1]: > 10 µM
IC50 [2]: > 10 µM
IC50 [3]: < 0.015 µM
IC50 [4]: > 10 µM
IC50 [5]: > 10 µM
Compound: COc1cc2c(NC3CCN(C4CCCCC4)CC3)nc(N3CCCN(C(C)C)CC3)nc2cc1OCCCN1CCCCC1
EC50 (MDA-MB-231): 3.3 µM
